PubChem BioAssay AID743247 (Broad Institute, 2014)
Out of some 350,000 compounds screened, about 300 (0.086%) were called active.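 How the source made its calls: active means mean inhibition across replicates of 30% or more, regardless of how many single replicates reach that level; inconclusive means mean under 30% yet at least half of replicates reach 30%; inactive means the rest.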 The list comes from a sample in which actives are over-represented; it also holds similar structures and randomly drawn compounds.

Test: inhibitors of fibronectin matrix deposition, primary screen, AH1F cells, Alexa488-fibronectin fluorescence, plate reader (AID 743247);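 further: positive control wells lacked labelled fibronectin entirely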
Details: AH1F fibroblasts, overnight, at 12.6 µM, hits give high values
Summary of the method: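 Test system: AH1F fibroblast monolayer depositing Alexa488-labelled fibronectin into matrix. Input: 10000 cells per well. Technique: fluorescence, ex 485 nm, em 525 nm. Buffer or medium: DMEM plus 2% serum, read in PBS. Timing: 1 h cell adhesion before compound, then overnight fibronectin incubation. Compound: single dose, pinned. Read-out basis: inhibition from reduced deposited-fibronectin fluorescence.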

SMILES | inhibition
C/C(=N/NC(=O)C1COc2ccccc2O1)c1ccco1 (centres undefined) | -7.65% (inactive)
CCc1nc2c(OCCc3cccc(OC)c3)cccn2c1N(C)C(=O)c1ccc(C)cc1 | 30.8% (active)
CC(=O)N1[C@H](CNC(=O)CN(C)C)[C@H](c2ccc(C3=CCCC3)cc2)[C@@H]1CO | 13.6% (inactive)
O=C1NCCOCc2cn(nn2)CC[C@@H]1Cc1ccccc1 | -3.44% (inactive)
CN(C)CC(=O)N1CC2(C1)[C@H](c1ccccc1)[C@H](CO)N2C(=O)C1CC1 | -3.48% (inactive)
O=C(COC(=O)c1ccccc1)Nc1ccccc1Sc1ccccc1 | -7.06% (inactive)
O=C(C[C@H]1CC[C@@H]2[C@H](COC[C@H](O)CN2CCC(F)(F)F)O1)NCC1CC1 | -3.5% (inactive)
COc1ccc2c3c([nH]c2c1)[C@@H](CO)N(C)CC31CCN(S(=O)(=O)c2ccc(C)cc2)CC1 | 3.31% (inactive)
CCCc1cn(CC[C@H]2CC[C@@H](NC(=O)C3CCOCC3)[C@@H](CO)O2)nn1 | 0.091% (inactive)
CC(C)NC(=O)Nc1cccc2c1O[C@H](CN(C)Cc1ccc3c(c1)OCO3)[C@H](C)CN([C@H](C)CO)C2=O | 7.48% (inactive)
CO[C@@H]1CN(C)C(=O)c2cc(NC(=O)C3CC3)ccc2OC[C@@H](C)N(C(=O)NC(C)C)C[C@@H]1C | -0.851% (inactive)
O=C1N[C@H](c2ccccc2)COCc2cn(nn2)CC[C@H]1Cc1cccc(Cl)c1 | -1.96% (inactive)
CCC(=O)Nc1ccc2c(c1)C(=O)N(C)C[C@H](OC)[C@@H](C)CN(Cc1nccs1)[C@H](C)CO2 | 8.21% (inactive)
CC(=O)N(C)C[C@H]1Oc2ncc(C#Cc3ccc(F)cc3)cc2C(=O)N([C@H](C)CO)C[C@@H]1C | 11.6% (inactive)
C[C@H]1CCCCO[C@H](CN(C)C(=O)Nc2ccc(F)cc2)[C@@H](C)CN([C@@H](C)CO)C(=O)c2cc(NC(=O)CCC(F)(F)F)ccc2O1 | 7.35% (inactive)
C[C@@H]1CN([C@@H](C)CO)C(=O)c2c(c3ccccc3n2C)-c2ccccc2CO[C@H]1CN(C)C(=O)N[C@H](C)c1ccccc1 | -3.56% (inactive)
CC(C)NC(=O)Nc1cccc2c1O[C@@H](CN(C)C(=O)NC(C)C)[C@@H](C)CN(C)C2=O | 3.55% (inactive)
C[C@@H]1CC(=O)N[C@H](c2ccccc2)C/C=C\C[C@H](c2ccccc2)NC1=O | -9.6% (inactive)
O=C1[C@H](Cc2ccc(C(F)(F)F)cc2)CCn2nncc2COC[C@@H]2CCCCN12 | 4.17% (inactive)
C[C@@H]1CCCCO[C@H](CN(C)C(=O)c2ccccc2)[C@@H](C)CN([C@H](C)CO)C(=O)c2cc(NC(=O)c3ccccc3)ccc2O1 | 7% (inactive)
CC(C)NC(=O)N(C)C[C@H]1Oc2ccc(N(C)C)cc2CC(=O)N(C)C[C@@H]1C | -2.09% (inactive)
C[C@@H]1CC=CC[C@@H](c2ccccc2)NC(=O)[C@H](C)N(C)C(=O)c2ccccc2O1 (mixture of isomers) | -2.82% (inactive)
Cc1ccc(-n2ncc3c(=O)[nH]cnc32)c(C)c1 | -2.15% (inactive)
COCC(=O)N1CC2(CN(S(C)(=O)=O)C2)c2c(n(C)c3cc(OC)ccc23)[C@@H]1CO | -4.29% (inactive)
CO[C@H]1CN(C)C(=O)c2ccc(NC(=O)C3CCC3)cc2OC[C@H](C)NC[C@@H]1C | 4.29% (inactive)
CC(C)NC(=O)Nc1ccc2c(c1)CC(=O)N(C)C[C@@H](C)[C@@H](CN(C)C(=O)OC(C)(C)C)O2 | -1.15% (inactive)
C[C@@H]1CN(C)C(=O)c2cc([N+](=O)[O-])ccc2O[C@@H]1CN(C)C(=O)OC(C)(C)C | -15.7% (inactive)
O=C(C[C@@H]1C=C[C@@H](NC(=O)c2cccnc2)[C@H](CO)O1)NCc1ccncn1 | 11.1% (inactive)
CC(C)NC(=O)N(C)C[C@H]1Oc2c(cccc2N(C)C)C(=O)N(C)C[C@H]1C | 0.739% (inactive)
